Source: ChEMBL document CHEMBL4041550, “Structure-Activity Relationship Study of QL47: A Broad-Spectrum Antiviral Agent” (ACS Med Chem Lett, 2017)

Tests used:
[1] = system: dengue virus type 2; experiment: Antiviral activity against Dengue virus serotype 2 strain New Guinea C infected in HuH7 cells measured at 24 hrs post infection by focus forming assay; type: functional; details: Thailand/NGS-C/1944, Huh-7, 24 h
How it was run: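 Huh7 cells infected with DENV2, then treated with a range of compound concentrations. Viral yield measured 24 h later by titration of infectious particles in supernatants; in parallel, cell viability measured. IC90 (1-log10 reduction in infectious progeny) and CC50 derived by non-linear regression. Mean ± SD of experimental duplicates, n ≥ 2 repeats.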

[2] = system: dengue virus type 2; experiment: Antiviral activity against Dengue virus serotype 2 replicon harboring GVD mutant infected in HuH7 cells assessed as reduction in viral RNA translation at 2 uM measured at 6 hrs post infection by luciferase reporter gene assay relative to control; type: functional; design: scale not given: the % may be the effect or the level left
How it was run: (§1)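 Huh7 cells transfected with in vitro-transcribed nonreplicative DENV2(GVD) reporter replicon RNA, then treated immediately with compound at 2 or 10 μM. Intracellular firefly luciferase activity read 6 h post-transfection as a measure of RNA translation and expressed relative to DMSO-treated samples. Mean ± SD of experimental duplicates, n = 3 repeats.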

[3] = system: dengue virus type 2; experiment: Antiviral activity against Dengue virus serotype 2 replicon harboring GVD mutant infected in HuH7 cells assessed as reduction in viral RNA translation at 10 uM measured at 6 hrs post infection by luciferase reporter gene assay relative to control; type: functional; design: scale not given: the % may be the effect or the level left; how it was run: as §1
[4] = biological target: Serine/threonine-protein kinase pim-1 (Homo sapiens, UniProt P11309); experiment: Inhibition of recombinant full length His-tagged human PIM1 expressed in baculovirus expression system by Z'-Lyte assay
How it was run: (§2)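 IC50 against PIM1, PIM2, BTK and BMX determined with Z′-Lyte kinase activity assays.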

[5] = biological target: Serine/threonine-protein kinase pim-2 (Homo sapiens, UniProt Q9P1W9); experiment: Inhibition of recombinant full length GST-tagged human PIM2 expressed in baculovirus expression system by Z'-Lyte assay; how it was run: as §2
[6] = biological target: Tyrosine-protein kinase BTK (Homo sapiens, UniProt Q06187); experiment: Inhibition of recombinant full length His-tagged human BTK cytoplasmic domain expressed in baculovirus expression system by Z'-Lyte assay; how it was run: as §2
[7] = Half life in Swiss albino mouse at 10 mg/kg, po by LC/MS/MS method; type: ADME, organism-based; details: in vivo
How it was run: (§3)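 Mouse pharmacokinetics after intravenous, oral or intraperitoneal dosing; plasma parameters derived were T1/2, Tmax, Cmax, AUClast, AUCinf, clearance, Vss and oral bioavailability F.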

[8] = Tmax in Swiss albino mouse at 10 mg/kg, ip by LC/MS/MS method; type: ADME, organism-based; details: in vivo; how it was run: as §3
[9] = Tmax in Swiss albino mouse at 50 mg/kg, ip by LC/MS/MS method; type: ADME, organism-based; details: in vivo; how it was run: as §3
[10] = Cmax in Swiss albino mouse at 2 mg/kg, iv by LC/MS/MS method; type: ADME, organism-based; design: dose 2 mg/kg, route intravenous; details: in vivo; how it was run: as §3
[11] = Cmax in Swiss albino mouse at 10 mg/kg, ip by LC/MS/MS method; type: ADME, organism-based; design: dose 10 mg/kg, route intraperitoneal; details: in vivo; how it was run: as §3
[12] = AUClast in Swiss albino mouse at 2 mg/kg, iv by LC/MS/MS method; type: ADME, organism-based; design: dose 2 mg/kg, route intravenous, time 0 - last; details: in vivo
[13] = AUClast in Swiss albino mouse at 10 mg/kg, po by LC/MS/MS method; type: ADME, organism-based; design: dose 10 mg/kg, time 0 - last, route oral; details: in vivo
[14] = AUC (infinity) in Swiss albino mouse at 2 mg/kg, iv by LC/MS/MS method; type: ADME, organism-based; design: dose 2 mg/kg, route intravenous, time infinity; details: in vivo
[15] = AUC (infinity) in Swiss albino mouse at 10 mg/kg, po by LC/MS/MS method; type: ADME, organism-based; design: dose 10 mg/kg, route oral, time infinity; details: in vivo
[16] = Clearance in Swiss albino mouse at 2 mg/kg, iv by LC/MS/MS method; type: ADME, organism-based; details: in vivo; how it was run: as §3
[17] = Volume of distribution at steady state in Swiss albino mouse at 2 mg/kg, iv by LC/MS/MS method; type: ADME, organism-based; details: in vivo, read-out: Vdss; how it was run: as §3

Sequence of Serine/threonine-protein kinase pim-2 (Q9P1W9 whole entry, the tested form may be a part): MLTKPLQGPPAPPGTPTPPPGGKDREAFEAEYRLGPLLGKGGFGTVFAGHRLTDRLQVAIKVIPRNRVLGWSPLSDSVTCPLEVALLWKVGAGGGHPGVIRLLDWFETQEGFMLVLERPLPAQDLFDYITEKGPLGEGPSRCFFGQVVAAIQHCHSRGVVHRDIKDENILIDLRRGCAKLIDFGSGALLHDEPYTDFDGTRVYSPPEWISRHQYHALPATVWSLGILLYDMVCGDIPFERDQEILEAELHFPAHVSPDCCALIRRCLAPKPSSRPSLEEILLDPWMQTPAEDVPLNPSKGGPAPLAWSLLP
Sequence of Tyrosine-protein kinase BTK (Q06187 whole entry, the tested form may be a part): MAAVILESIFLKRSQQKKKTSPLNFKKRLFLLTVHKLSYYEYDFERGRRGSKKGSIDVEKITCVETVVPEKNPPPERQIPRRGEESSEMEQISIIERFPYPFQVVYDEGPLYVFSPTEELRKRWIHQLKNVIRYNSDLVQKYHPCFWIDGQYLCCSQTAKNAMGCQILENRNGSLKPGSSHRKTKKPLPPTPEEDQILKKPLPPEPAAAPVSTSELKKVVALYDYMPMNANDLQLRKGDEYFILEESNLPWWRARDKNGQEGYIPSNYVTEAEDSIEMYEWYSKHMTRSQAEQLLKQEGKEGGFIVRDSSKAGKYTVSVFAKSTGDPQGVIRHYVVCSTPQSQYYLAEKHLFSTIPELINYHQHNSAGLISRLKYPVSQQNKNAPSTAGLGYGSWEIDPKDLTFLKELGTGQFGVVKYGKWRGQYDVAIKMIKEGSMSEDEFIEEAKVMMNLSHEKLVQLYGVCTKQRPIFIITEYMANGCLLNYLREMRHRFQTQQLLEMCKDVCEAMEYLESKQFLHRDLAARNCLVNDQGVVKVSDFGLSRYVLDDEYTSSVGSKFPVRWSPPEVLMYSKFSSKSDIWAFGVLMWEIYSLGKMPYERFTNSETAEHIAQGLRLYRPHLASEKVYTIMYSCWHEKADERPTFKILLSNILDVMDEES
Sequence of Serine/threonine-protein kinase pim-1 (P11309 whole entry): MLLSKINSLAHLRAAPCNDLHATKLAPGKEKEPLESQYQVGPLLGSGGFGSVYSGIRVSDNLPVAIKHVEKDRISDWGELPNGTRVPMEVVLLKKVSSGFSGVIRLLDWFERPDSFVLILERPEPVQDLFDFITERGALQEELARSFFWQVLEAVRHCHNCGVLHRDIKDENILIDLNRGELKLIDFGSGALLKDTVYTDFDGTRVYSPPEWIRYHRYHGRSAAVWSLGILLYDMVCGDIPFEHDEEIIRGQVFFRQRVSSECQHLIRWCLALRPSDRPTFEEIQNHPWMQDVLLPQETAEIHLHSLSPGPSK

`Cc1ccc(-n2c(=O)ccc3ccc4ccc(-c5cnn(C)c5)cc4c32)cc1NC(=O)/C=C/CN(C)C` showed an IC90 [1] of 555 nM, an Activity [2] of 65% and an Activity [3] of 95%. The IC50 [4] was 1790 nM, the IC50 [5] was > 10000 nM and the IC50 [6] was 911 nM. For the same compound, the half-life [7] was 91.8 min, the Tmax [8] was 15 min and the Tmax [9] was 4.8 min. For the same compound, the Cmax [10] was 462 ng/mL, the Cmax [11] was 787 ng/mL and the AUC(0-t) [12] was 161 ng·h/mL. The AUC(0-t) [13] was 95.4 ng·h/mL, the AUC(0-inf) [14] was 167 ng·h/mL and the AUC(0-inf) [15] was 118 ng·h/mL. It also gave a clearance [16] of 199 mL/min/kg and a Vd [17] of 9.58 L/kg.
